According to ChEMBL document CHEMBL1148722, “Discovery and optimization of p38 inhibitors via computer-assisted drug design” (J Med Chem, 2007):
Blank lines part the entries; values can stand above or below the compound they belong to.

Assays:
Blood = assay: Inhibition of LPS-induced TNFalpha production in human whole blood; type: functional, tissue-based
In short: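 Fresh heparinized human whole blood was preincubated 30 min at 37 °C with serially diluted compound in type AB serum. It was then stimulated with E. coli LPS 0111:B4 (50 ng/mL final) for 5 h at 37 °C. Plasma TNFα was measured by ELISA, DELFIA or electrochemiluminescence against an on-plate standard curve. EC50 came from cross-plate duplicate 11-point curves fitted to a 4-parameter logistic, as the geometric mean over ≥3 donors.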

[1] = target: Mitogen-activated protein kinase 9 (Homo sapiens, UniProt P45984); assay: Inhibition of JNK2
[2] = target: Tyrosine-protein kinase Lyn (Homo sapiens, UniProt P07948); assay: Inhibition of Lyn
Mus musculus [3] = assay: Inhibition of LPS-induced TNFalpha production in BALB/c mouse at 10 mg/kg, po; type: functional
In short: (§1)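 Female Balb/c mice (~20 g) were gavaged with compound in cremophor about 30 min before i.v. LPS (E. coli 0111:B4, 1.0 µg/mouse) plus D-gal (50 mg/kg) in pyrogen-free saline. After 1 h, blood was taken by cardiac puncture under anaesthesia. Serum TNFα was measured by ELISA in duplicate, and compound level by HPLC.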

Mus musculus [4] = assay: Inhibition of LPS-induced TNFalpha production in BALB/c mouse at 3 mg/kg, po; type: functional; in short: as §1
[5] = Clearance in Sprague-Dawley rat at 1 mg/kg, iv; type: ADME, organism-based; design: dose 1 mg/kg, route intravenous; conditions: in vivo
In short: (§2)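 Male Sprague-Dawley rats, fasted overnight with food returned about 4 h post-dose, three per group. One group got 1 mg/kg as a ~15 s i.v. push via femoral vein catheter at 1 mL/kg. The other got 10 mg/kg by oral gavage at 10 mL/kg. Plasma was analysed by noncompartmental pharmacokinetic methods.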

[6] = Cmax in Sprague-Dawley rat at 10 mg/kg, po; type: ADME, organism-based; design: dose 10 mg/kg, route oral; conditions: in vivo; in short: as §2
[7] = Bioavailability in Sprague-Dawley rat at 10 mg/kg, po; type: ADME, organism-based; conditions: in vivo; in short: as §2

Chain of Tyrosine-protein kinase Lyn (P07948 whole entry): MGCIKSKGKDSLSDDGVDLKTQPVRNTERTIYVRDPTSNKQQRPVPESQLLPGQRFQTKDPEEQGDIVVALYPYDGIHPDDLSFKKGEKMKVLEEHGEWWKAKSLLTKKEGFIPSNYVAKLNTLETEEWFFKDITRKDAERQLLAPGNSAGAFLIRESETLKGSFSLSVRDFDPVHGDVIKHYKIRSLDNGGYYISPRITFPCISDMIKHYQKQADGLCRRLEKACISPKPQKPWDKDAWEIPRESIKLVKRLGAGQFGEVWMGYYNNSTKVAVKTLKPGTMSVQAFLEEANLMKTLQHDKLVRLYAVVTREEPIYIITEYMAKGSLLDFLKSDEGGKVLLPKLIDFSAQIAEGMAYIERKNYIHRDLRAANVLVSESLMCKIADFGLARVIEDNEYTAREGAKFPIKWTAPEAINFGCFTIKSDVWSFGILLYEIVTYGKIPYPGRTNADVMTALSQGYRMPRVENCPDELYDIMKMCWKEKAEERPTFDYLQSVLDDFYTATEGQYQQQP
Chain of Mitogen-activated protein kinase 9 (P45984 whole entry): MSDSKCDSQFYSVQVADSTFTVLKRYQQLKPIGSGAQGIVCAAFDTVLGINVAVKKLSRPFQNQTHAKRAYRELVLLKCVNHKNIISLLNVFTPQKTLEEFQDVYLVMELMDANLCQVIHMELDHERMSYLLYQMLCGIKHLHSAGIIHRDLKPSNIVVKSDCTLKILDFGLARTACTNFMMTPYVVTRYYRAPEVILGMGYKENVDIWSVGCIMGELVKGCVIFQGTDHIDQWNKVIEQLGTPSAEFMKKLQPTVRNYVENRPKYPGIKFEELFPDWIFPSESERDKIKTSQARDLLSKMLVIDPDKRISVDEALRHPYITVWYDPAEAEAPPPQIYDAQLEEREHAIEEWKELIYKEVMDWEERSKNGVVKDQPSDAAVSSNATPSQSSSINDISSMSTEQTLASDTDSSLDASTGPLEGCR

IC50 (Blood): 180 nM
IC50 [1]: 16 nM
IC50 [2]: 230 nM
clearance [5]: 4 mL/min/kg
Cmax [6]: 2400 ng/mL
bioavailability [7]: 51%
Structure (SMILES): COc1c(NC(=O)c2cc3cccc(NC(=O)c4ccc(NC5CC5)nc4)c3s2)cc(C(C)(C)C)cc1NS(C)(=O)=O
inhibition in vivo at 10 mg/kg (Mus musculus [3]): 98%
inhibition in vivo at 3 mg/kg (Mus musculus [4]): 80%

clearance [5]: 1.7 mL/min/kg
Cmax [6]: 10900 ng/mL
bioavailability [7]: 76%
Structure (SMILES): Cc1ccc(-n2nc(C(C)(C)C)cc2NC(=O)Nc2ccc(OCCN3CCOCC3)c3ccccc23)cc1 [DORAMAPIMOD]
inhibition in vivo at 10 mg/kg (Mus musculus [3]): 60%

IC50 (Blood): 1100 nM
Structure (SMILES): CNc1ccc(C(=O)Nc2cccc3cc(C(=O)Nc4cc(C(C)(C)C)cc(NS(C)(=O)=O)c4OC)sc23)cn1

IC50 (Blood): > 10000 nM
Structure (SMILES): COc1c(NC(=O)c2cc3c(NC(=O)c4cccnc4)cccc3s2)cc(C(C)(C)C)cc1NS(C)(=O)=O

IC50 (Blood): 1060 nM
Structure (SMILES): COc1c(NC(=O)Nc2ccc(OCCN3CCOCC3)c3ccccc23)cc(C(C)(C)C)cc1NS(C)(=O)=O

IC50 (Blood): > 10000 nM
Structure (SMILES): COc1c(NC(=O)c2cc3ccccc3n2C)cc(C(C)(C)C)cc1NS(C)(=O)=O

IC50 (Blood): 2200 nM
Structure (SMILES): COc1c(NC(=O)c2cc3cccc(NC(=O)c4ccc(N(C)C)nc4)c3s2)cc(C(C)(C)C)cc1NS(C)(=O)=O

IC50 (Blood): 430 nM
Structure (SMILES): COc1c(NC(=O)c2cc3cccc(NC(=O)c4ccc(N)nc4)c3s2)cc(C(C)(C)C)cc1NS(C)(=O)=O

IC50 (Blood): 650 nM
Structure (SMILES): COc1c(NC(=O)c2cc3cccc(NC(=O)c4ccc(NCCN(C)C)nc4)c3s2)cc(C(C)(C)C)cc1NS(C)(=O)=O

The remaining lines, values behind:

Structure (SMILES): COc1c(NC(=O)c2cc3ccccc3o2)cc(C(C)(C)C)cc1NS(C)(=O)=O
IC50 (Blood): > 10000 nM

Structure (SMILES): COc1c(NC(=O)c2cc3ccccc3s2)cc(C(C)(C)C)cc1NS(C)(=O)=O
IC50 (Blood): > 10000 nM

Structure (SMILES): COc1c(NC(=O)c2cc3cccc(NC(=O)c4ccc(NCCN5CCOCC5)nc4)c3s2)cc(C(C)(C)C)cc1NS(C)(=O)=O
IC50 (Blood): 550 nM

Structure (SMILES): CNc1ccc(C(=O)Nc2cccc3cc(C(=O)Nc4cc(C(C)(C)C)cc(NS(C)(=O)=O)c4OC)n(C)c23)cn1
IC50 (Blood): 500 nM

Structure (SMILES): COc1c(NC(=O)c2cc3cccc(NC(=O)c4ccc(NC5CC5)nc4)c3n2C)cc(C(C)(C)C)cc1NS(C)(=O)=O
IC50 (Blood): 140 nM
inhibition in vivo at 10 mg/kg (Mus musculus [3]): 75%
inhibition in vivo at 3 mg/kg (Mus musculus [4]): 60%
clearance [5]: 5 mL/min/kg
Cmax [6]: 14000 ng/mL
bioavailability [7]: 51%

Structure (SMILES): COc1c(NC(=O)c2cc3cccc(NC(=O)c4cccnc4)c3n2C)cc(C(C)(C)C)cc1NS(C)(=O)=O
IC50 (Blood): 3600 nM
inhibition in vivo at 10 mg/kg (Mus musculus [3]): 60%
clearance [5]: 3 mL/min/kg
Cmax [6]: 9000 ng/mL
bioavailability [7]: 90%

Structure (SMILES): COc1c(NC(=O)c2cc3cccc(NC(=O)c4cccnc4)c3s2)cc(C(C)(C)C)cc1NS(C)(=O)=O
IC50 (Blood): 1100 nM
inhibition in vivo at 10 mg/kg (Mus musculus [3]): 60%
clearance [5]: 19 mL/min/kg
Cmax [6]: 5200 ng/mL
bioavailability [7]: 57%

Structure (SMILES): COc1c(NC(=O)c2cc3cccc(NC(=O)c4ccc(NCCN(C)C)nc4)c3n2C)cc(C(C)(C)C)cc1NS(C)(=O)=O
IC50 (Blood): 700 nM

Structure (SMILES): COc1c(NC(=O)c2cc3ccccc3[nH]2)cc(C(C)(C)C)cc1NS(C)(=O)=O
IC50 (Blood): > 10000 nM

Structure (SMILES): COCCNc1ccc(C(=O)Nc2cccc3cc(C(=O)Nc4cc(C(C)(C)C)cc(NS(C)(=O)=O)c4OC)sc23)cn1
IC50 (Blood): 130 nM

Structure (SMILES): COCCNc1ccc(C(=O)Nc2cccc3cc(C(=O)Nc4cc(C(C)(C)C)cc(NS(C)(=O)=O)c4OC)n(C)c23)cn1
IC50 (Blood): 160 nM

Structure (SMILES): COc1c(NC(=O)c2cc3cccc(NC(=O)c4ccc(NCC5CC5)nc4)c3n2C)cc(C(C)(C)C)cc1NS(C)(=O)=O
IC50 (Blood): 150 nM

Structure (SMILES): COc1c(NC(=O)Nc2cccc3ccccc23)cc(C(C)(C)C)cc1NS(C)(=O)=O
IC50 (Blood): > 10000 nM

Structure (SMILES): COc1c(NC(=O)c2cc3cccc(NC(=O)c4ccc(NCC5CC5)nc4)c3s2)cc(C(C)(C)C)cc1NS(C)(=O)=O
IC50 (Blood): 670 nM

Structure (SMILES): COc1c(NC(=O)c2cc3cccc(NC(=O)c4ccc(NCCN5CCOCC5)nc4)c3n2C)cc(C(C)(C)C)cc1NS(C)(=O)=O
IC50 (Blood): 250 nM
